A short description of test [1]: Cytotoxicity against BAEC after 2 days by MTT assay. The test is classed as cell-based, Bos taurus. The gist of the method:
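BAE cells (primary bovine aortic endothelium, collagenase-isolated; grown in DMEM/20% FBS), 8·10³ per well, exposed to serial dilutions for 2 days at 37 °C, 5% CO₂. MTT (5 mg/mL in PBS) then added for a further 2 h at 37 °C. Formazan dissolved in DMSO and read spectrophotometrically. IC50 = concentration inhibiting growth by 50%; ">" means not reached at the top concentration tested.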
A general note: Formazan colour is commonly taken as a measure of viable cells.

Test [2] in a line: Effect on tube formation of BAEC assessed as sprouting inhibition after 48 hrs. Type of test: functional, Bos taurus. Summed up: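 BAE cells coated onto Cytodex 3 microcarrier beads over 48 h at 37 °C, 5% CO₂. Beads (250/mL) seeded onto Matrigel in wells containing compound; medium added after 30 min. After 48 h, sprout extent and length scored by microscopy against untreated wells. MIC = lowest concentration with no tube formation; ">" means not reached at the top concentration tested.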

Test [3] is described as follows: Ratio of MIC for BAEC sprouting to IC50 for BAEC. Type of test: functional, Bos taurus.
Setting [4] is: Bos taurus, 48 h, read-out: MIC.

Among the data in ChEMBL document CHEMBL1143700, “Antiangiogenic versus cytotoxic activity in analogues of aeroplysinin-1” (Bioorg Med Chem, 2007) are IC50, MIC and Ratio values, retold here.

pIC50: −log10 of the molar value. In brackets after ≈: the same amount, converted by molar mass.

Regarding `COC1=CC(=O)[C@]2(C=C1Br)CO2`, the pIC50 – broadly, the IC50 on a negative log10 scale, so that one unit is a factor of ten – in test [1] (Bos taurus, BAEC, 48 h) was below 4.66. For the same compound, the MIC (in general, the smallest concentration in the dilution series that meets the test's criterion for growth inhibition) in test [2] (setting [4]) is above 22 µM.
On the same counts, the results for `COC(=O)/C(=C/c1cc(Br)c(OC)c(Br)c1OCc1ccccc1)NC(=O)c1ccccc1` are below 4.77 and above 35 µM.
The compound `O=Cc1cc(Br)cc(Br)c1O` showed a pIC50 in test [1] (Bos taurus, BAEC, 48 h) of 4.44. The MIC in test [2] (setting [4]) was found to be 71 µM (≈ 19.9 µg/mL). Also, the Ratio in test [3] came to 0.5.
For `COC1=C(Br)C(=O)[C@]2(C=C1)CO2`, in that order: 4.96, 3 µM (≈ 0.693 µg/mL) and 4.
For `O=C1C(Br)=CC(Br)=C[C@]12CO2`, in test [1] (Bos taurus, BAEC, 48 h), the pIC50 was 4.92. Also, the MIC in test [2] (setting [4]) is 2 µM (≈ 0.56 µg/mL). In addition, the Ratio in test [3] was found to be 6.
As for `OCc1cc(Br)cc(Br)c1O`, the pIC50 in test [1] (Bos taurus, BAEC, 48 h) is below 4.46. Besides, the MIC in test [2] (setting [4]) amounted to 71 µM (≈ 20 µg/mL).
For `COc1c(Br)cc(CO)c(OCCO)c1Br`, in that order: below 4.55 and 28 µM (≈ 9.97 µg/mL).
On the same counts, the results for `COc1ccc(C=O)c(O)c1` are below 4.48 and above 33 µM.
On the same counts, the results for `COC(=O)CCc1cc(Br)c(OC)c(Br)c1O` are 3.87 and above 27 µM.
In test [1] (baec), `COc1c(Br)cc(/C=C2\N=C(c3ccccc3)OC2=O)c(OCc2cc(N(C)C)ccc2Br)c1Br` [listing 1 of 2 here] showed a pIC50 below 4.82. In test [2], the MIC was above 30 µM.
In test [1] (Bos taurus, BAEC, 48 h), `O=C1C2(Br)C=C(Br)C([C@H]3[C@]2(Br)C=C(Br)C(=O)[C@]32CO2)[C@@]12CO2` (some centres undefined) showed a negative logarithm of the IC50 (pIC50) of 5.40. In test [2] (setting [4]), the MIC was 2 µM (≈ 1.12 µg/mL). Moreover, the Ratio in test [3] is given as 2.
Turning to `COC(=O)/C=C/c1cc(Br)c(OC)c(Br)c1O`, in test [1] (Bos taurus, BAEC, 48 h), the negative-log IC50 (pIC50) was below 4.85. Also, the MIC in test [2] (setting [4]) was above 14 µM.
For `COc1c(Br)cc(/C=C2\N=C(c3ccccc3)OC2=O)c(OC(=O)c2ccc(N(C)C)cc2)c1Br`, in that order: 4.08 and above 17 µM.
The compound `COC(=O)COc1c(CO)cc(Br)c(OC)c1Br` had a negative-log IC50 (pIC50) in test [1] (Bos taurus, BAEC, 48 h) below 4.59. In addition, in test [2] (setting [4]), the MIC is above 26 µM.
As for `COC(=O)COc1c(C=O)cc(Br)c(OC)c1Br`, the pIC50 in test [1] (Bos taurus, BAEC, 48 h) is 3.82. Further, the MIC in test [2] (setting [4]) was determined as 52 µM (≈ 19.9 µg/mL). In addition, the Ratio in test [3] amounted to 3.
`COc1c(Br)cc(C=O)c(OCc2cc(N(C)C)ccc2Br)c1Br` showed a pIC50 in test [1] (Bos taurus, BAEC, 48 h) below 4.72. For the same compound, the MIC in test [2] (setting [4]) is above 38 µM.
Compound `COc1c(Br)cc(/C=C2\N=C(c3ccccc3)OC2=O)c(OCc2ccccc2)c1Br` showed a pIC50 in test [1] (Bos taurus, BAEC, 48 h) of 3.04. In addition, in test [2] (setting [4]), the MIC is 1 µM (≈ 0.543 µg/mL). Moreover, the Ratio in test [3] is 921.
`COc1c(Br)cc(C=O)c(OC(=O)c2ccc(N(C)C)cc2)c1Br`: in test [1] (Bos taurus, BAEC, 48 h), the pIC50 was below 4.66. The MIC in test [2] (setting [4]) was above 44 µM.
For `COc1c(Br)cc2c(c1Br)OCC(O)OC2` (centres undefined), in that order: below 4.55 and above 28 µM.
Compound `COC1=C(Br)C(=O)[C@]2(C=C1Br)CO2` had a pIC50 in test [1] (Bos taurus, BAEC, 48 h) of 3.79. Moreover, the MIC in test [2] (setting [4]) came to 3 µM (≈ 0.93 µg/mL). Also, the Ratio in test [3] amounted to 54.
As for `COc1c(Br)cc(CO)c(OCc2ccccc2)c1Br`, the pIC50 in test [1] (Bos taurus, BAEC, 48 h) is below 4.92. In addition, the MIC in test [2] (setting [4]) is above 12 µM.
On the same counts, the results for `O=C1C=CC(Br)=C[C@]12CO2` are below 4.60 and 25 µM (≈ 5.03 µg/mL).
The compound `COC1=C(Br)[C@H](O)[C@](O)(CC#N)C=C1Br` (single isomer, unassigned) gave a pIC50 in test [1] (Bos taurus, BAEC, 48 h) of 4.54. In test [2] (setting [4]), the MIC worked out at 2 µM (≈ 0.678 µg/mL). Also, the Ratio in test [3] came out at 14.
As to `COc1c(Br)cc(C=O)c(O)c1Br`, in test [1] (Bos taurus, BAEC, 48 h), the pIC50 is 3.09. Moreover, in test [2] (setting [4]), the MIC was above 16 µM.
On the same counts, the results for `COc1c(Br)cc(/C=C2\N=C(c3ccccc3)OC2=O)c(OC(=O)c2ccccc2)c1Br` are below 4.74 and 27 µM (≈ 15 µg/mL).
Compound `COc1c(Br)cc(/C=C2\N=C(c3ccccc3)OC2=O)c(OCc2cc(N(C)C)ccc2Br)c1Br` [listing 2 of 2 here] gave a pIC50 in test [1] (baec) of 4.15. Further, in test [2] (setting [4]), the MIC was above 28 µM.
`COc1c(Br)cc(CO)c(O)c1Br` gave a pIC50 in test [1] (Bos taurus, BAEC, 48 h) below 4.80. In addition, the minimal inhibitory concentration (MIC) in test [2] (setting [4]) was above 16 µM.
For `COC1=C(Br)C(=O)[C@@]2(CO2)C(OC)=C1Br`, in that order: below 4.82 and 15 µM (≈ 5.1 µg/mL).
On the same counts, the results for `COc1c(Br)cc(C=O)c(OCc2ccccc2)c1Br` are below 4.90 and above 12.5 µM.
Compound `COc1c(Br)cc(C=O)c(OC(C)=O)c1Br` had a pIC50 in test [1] (Bos taurus, BAEC, 48 h) of 4.64. For the same compound, the MIC in test [2] (setting [4]) came to 33 µM (≈ 11.6 µg/mL). Further, the Ratio in test [3] is reported as 0.7.
In test [1] (Bos taurus, BAEC, 48 h), `COC1=CC(=O)[C@]2(C=C1)CO2` gave a pIC50 of 4.48. In addition, in test [2] (setting [4]), the MIC was 33 µM (≈ 5.02 µg/mL). Besides, the Ratio in test [3] amounted to 1.
In test [1] (Bos taurus, BAEC, 48 h), `COc1c(Br)cc(/C=C2\N=C(c3ccccc3)OC2=O)c(O)c1Br` had a pIC50 below 4.66. Further, in test [2] (setting [4]), the MIC was above 22 µM.
